# Compound activity from PubChem BioAssay.
# In the library only some 2.2% were active in any assay of this set; here they are far more common.
# TRAIL sens C8: sensitizes caspase-8 expressing cells to TRAIL; AID 624354; 360,000 tested, 1% active; NB7+C8 cells + TRAIL, ATPlite viability luminescence; inhibition (viability loss, TRAIL sensitization), % at 10 µM;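 active means compounds causing at least 50% loss of cell viability in the single-dose screen, relative to plate controls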
# FLuc act counter: affects firefly luciferase, flagging false hits in luciferase stimulation screens | P08659 | ATPlite luciferase biochemical, luminescence, 10 min; 0 = ATP-free wells, 1 = DMSO control | activation factor at 10 µM | 200,000 tested, under 10 active | AID 1027;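 active means luciferase activation factor, scaled between plate controls, of at least 2 with compound at 10 µM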
# Target sequence (P08659 whole entry, looked up): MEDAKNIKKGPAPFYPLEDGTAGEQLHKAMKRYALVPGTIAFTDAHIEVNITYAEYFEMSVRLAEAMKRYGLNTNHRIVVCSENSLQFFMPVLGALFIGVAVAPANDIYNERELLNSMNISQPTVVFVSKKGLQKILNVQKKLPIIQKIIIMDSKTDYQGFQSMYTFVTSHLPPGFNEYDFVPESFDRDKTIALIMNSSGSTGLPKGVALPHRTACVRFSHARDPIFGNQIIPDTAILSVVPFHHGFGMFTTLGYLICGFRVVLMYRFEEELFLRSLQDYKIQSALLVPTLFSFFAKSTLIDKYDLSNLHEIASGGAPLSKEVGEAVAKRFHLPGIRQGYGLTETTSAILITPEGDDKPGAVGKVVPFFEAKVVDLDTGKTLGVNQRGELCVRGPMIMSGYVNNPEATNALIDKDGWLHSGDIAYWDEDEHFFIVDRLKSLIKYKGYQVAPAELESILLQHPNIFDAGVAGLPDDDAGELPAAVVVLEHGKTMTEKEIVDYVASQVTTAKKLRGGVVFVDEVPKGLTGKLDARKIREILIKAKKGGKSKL
#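 Material: Luciferase/luciferin reagent mix | Doses: Test compounds dosed from 2 mM stocks in 100% DMSO | Timing: 10 min incubation after luciferase reagent addition, room temperature | Measured by: Luminescence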
# APP 5'UTR act: activates APP 5'UTR luciferase reporter; SH-SY5Y APP 5'UTR luciferase reporter, luminescence; zero percent = DMSO vehicle wells; activation, % at 2 µM; 190,000 tested, 1% active; AID 1276;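 active means activation above a set limit, based on mean plus 3 SD of controls, cut at about 140% in these data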
# NF-kB expr up: compounds increasing NF-kB expression in human neuronal cells | NF-kB reporter expression; active compounds read high | fold change at 12.5 µM | 190,000 tested, 1.6% active | AID 1239; in the data active means fold change above about 3.3
# PPC-1+TRAIL kill: PPC-1 cancer cell killing with TRAIL present; PPC-1 cells + TRAIL, ATPLite viability luminescence; cell killing (% activity), % at 4 µM or 5 µM; 220,000 tested, 0.41% active;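 active means cell killing above 50% in the first pass at 4 µM, then a duplicate retest at 5 µM averaging 50% or more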;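 further: plate controls were cells with TRAIL plus DMSO for no effect and medium-only wells lacking cells for full effect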
# FLuc inhib CS: Photinus pyralis luciferase inhibition counter-screen; inhibition, % at 10 µM; AID 1006; ATPLite firefly luciferase biochemical luminescence, 10 min; P08659; 200,000 tested, 1.5% active;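 active means inhibition above about 50% when tested at 10 µM, limit read from the data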
# The depositor's hits bear a star; nt = no result shown.
SMILES,TRAIL sens C8,FLuc act counter,APP 5'UTR act,NF-kB expr up,PPC-1+TRAIL kill,FLuc inhib CS
COCCNC(=O)C(=O)N/N=C/c1ccccc1C(F)(F)F,-9,1,12,1.2,6,-4
COc1ccc(/C=C2/SC(=S)N(CCC(=O)N3CCN(C)CC3)C2=O)cc1,1,nt,nt,nt,nt,nt
Cc1ccc(C(=O)O)cc1N1C(=O)c2cccc3c([N+](=O)[O-])ccc(c23)C1=O,17,nt,nt,nt,nt,nt
Cn1ccnc1SCC(=O)c1ccc2ccccc2c1,2,0.6,164*,3,4,44
COc1ccc(OCCCSc2ncccn2)cc1,-9,1,63,2,-1,2
COc1ccccc1C(=O)Nc1ccc2oc(-c3ccc(F)cc3)nc2c1,13,1,12,1.3,53*,-2
CCOC(=O)CSc1ncnc2c1cnn2-c1ccccc1,-8,0.8,-11,1.2,18,16
COn1c(SCc2ccccc2)nc2ccccc2c1=O,69*,1,-5,1.2,14,0
NC1=NC[C@@H](CC2CCCCC2)N1CCc1cc(C(F)(F)F)cc(C(F)(F)F)c1,93*,nt,nt,nt,nt,nt
CCOc1ccc(NC(=O)Nc2ccccc2SC)cc1,43,0.5,104,2,24,50*
CCOc1ccc(C2=NNC(c3cccs3)=Nc3ccc(OC)cc32)cc1,10,1,8,6.4*,25,-1
Cc1cc(C(=O)COC(=O)c2ccc[nH]c2=O)c(C)n1-c1ccc(Br)cc1,21,0.7,12,1.3,6,31
N#Cc1ccc(/C=C/C(=O)c2ccco2)cc1,-14,0.9,6,1.1,18,10
O=C1C(=Cc2cccs2)Oc2ccccc21,-12,nt,nt,nt,nt,nt
O=C(Nc1ccc2nn(-c3ccccc3)nc2c1)c1cccnc1,-3,1.1,51,1.3,18,-6
Cc1cc(=O)oc2cc(OCCCC[n+]3ccccc3)ccc12,-2,nt,nt,nt,7,nt
CCC(C)(C)C1CCC(=NNC(=S)Nc2ccccc2)CC1 (stereo unspecified),-1,1.1,152*,1.2,-4,-6
CCOC(=O)/C(C#N)=C\c1cc(C)n(-c2ccccc2)c1C,43,0.2,136*,0.62,38,76*
CC(C)CC1C(=O)N(Cc2cn(CCC3OCCCO3)nn2)CCS(=O)(=O)N1Cc1ccc(-c2ccc(Cl)c(Cl)c2)cc1 (stereo unspecified),32,nt,nt,nt,nt,nt
CC(C)CC(N)c1csc(NC(=O)c2cc(C(C)(C)C)nn2Cc2ccccc2)n1 (stereo unspecified),84*,nt,nt,nt,nt,nt
O=c1c2c(nc3cc(-c4cccc(F)c4)[nH]n13)CCC2,22,0.5,109,4.2*,25,47
c1ccc(-c2csc(-n3cccn3)n2)cc1,-1,1,12,1.4,11,5
CC(=O)Cn1cnc2sc(-c3ccccc3)cc2c1=O,10,0.7,86,3.7*,-4,28
COC(=O)C1=C(C)N(Cc2ccccc2)C(=NCc2cccc(C(F)(F)F)c2)N[C@H]1c1cccc(C(F)(F)F)c1,94*,nt,nt,nt,nt,nt
CCOC(=O)N1CCN(C(=O)c2ccc3c(=O)n(-c4cc(OC)ccc4OC)c(=S)[nH]c3c2)CC1,-17,1.1,-19,0.87,17,-6
SMILES,TRAIL sens C8,FLuc act counter,APP 5'UTR act,NF-kB expr up,PPC-1+TRAIL kill,FLuc inhib CS
CC[C@]12c3[nH]c4ccccc4c3CCN1C(=O)C(CC(=O)NCCC1=CCCCC1)C[C@@H]2C(=O)N1CCN(C(=O)c2ccco2)CC1 (stereo partly specified),6,nt,nt,nt,nt,nt
O=C(Nc1ccc(N2CCCC(O)C2)cc1)c1snc2c(=O)[nH]cnc12 (stereo unspecified),49,0.3,nt,1.3,47,66*
CCOc1ccc(NS(=O)(=O)c2ccc(C(=O)N3CCN(C(C)=O)CC3)cc2)cc1,11,nt,nt,nt,nt,nt
COc1ccccc1/C=C/c1nc2ccccc2c(=O)o1,7,nt,nt,nt,nt,nt
Cc1ccc(S(=O)(=O)Nc2ccc3cc([N+](=O)[O-])ccc3c2[N+](=O)[O-])cc1,12,nt,nt,nt,nt,nt
COc1ccc(OC)c(S(=O)(=O)NC(=O)C2(C)CCN2C(=O)CC2CCCC2)c1 (stereo unspecified),-11,nt,nt,nt,nt,nt
Cc1cc(NC(=O)CSc2ncnc3sc(C)c(C)c23)no1,-11,1,14,1.2,15,-3
Cc1ccccc1/C=C1\CCCc2ccccc2C1=O,24,0.4,116,5.7*,30,61*
O=C(Nc1ccc(Cl)cc1Cl)C1=Cc2ccccc2OC1,31,0.8,221*,5.9*,20,24
O=C(NC(=S)N1CCN(c2ccc([N+](=O)[O-])cc2)CC1)c1ccccc1F,-2,1,-8,1.2,53*,-4
CC(C)n1cnc2c(Nc3cccc(Cl)c3)nc(NCCCO)nc21,29,nt,nt,nt,28,nt
COc1ccc(/C=N/Nc2cc(C)nc(-n3nc(C)cc3C)n2)c(OC)c1,55*,1,-8,0.34,24,-4
COc1cccc(C(=O)N(C)c2nnc(-c3ccncc3)s2)c1,-18,1,8,1.6,8,0
COc1ccc([C@H]2CC(=O)C=C(c3ccc4ncccc4c3)C2)cc1OC,-2,nt,nt,nt,nt,nt
C[C@@H]1CN([C@@H](C)CO)C(=O)c2cc(Br)cnc2O[C@H]1CN(C)Cc1cccc(C(=O)O)c1,-7,nt,nt,nt,nt,nt
CCN1/C(=C/c2ccc3cc(C)ccc3[n+]2CC)Sc2ccccc21,32,1,-81,0.17,66*,-1
Cc1nn(-c2cccc(C(F)(F)F)c2)c(Cl)c1/C=N/Nc1cccc(C(=O)O)c1,-8,0.9,159*,8*,22,7
COc1ccc(C=Cc2ccc3ccccc3n2)c(OC)c1,70*,nt,nt,nt,nt,nt
COC(=O)[C@@]12C[C@@H](CC(=O)N3CCOCC3)C(=O)N(Cc3ccc4c(c3)OCO4)C1=CCC(C)(C)C2,-24,nt,nt,nt,nt,nt
CC[C@]12c3[nH]c4ccc(Cl)cc4c3CCN1C(=O)[C@@H](CC(=O)NCCCn1ccnc1)C[C@@H]2C(=O)N1CCN(C(=O)c2ccco2)CC1,-18,nt,nt,nt,nt,nt
Cc1cccnc1Nc1nc(-c2ccc(O)cc2O)cs1,12,1,36,3.9*,10,0
N/C(=N\OC(=O)c1ccc(F)cc1)c1ccc(Br)cc1,48,0.6,52,2,21,36
O=C(O)c1cc(/C=C/c2ccc(N3CCOCC3)c([N+](=O)[O-])c2)nc2ccccc12,64*,nt,nt,nt,43,nt
COCC(C)n1c(C)cc(C(=O)COC(=O)c2n[nH]c3ccccc23)c1C (stereo unspecified),58*,0.2,143*,0.7,8,76*
CCc1ccc(-c2cc3c(=O)n(CC(=O)NCc4ccccc4F)ncn3n2)cc1,-5,nt,nt,nt,nt,nt
CCN(CC)CCCNC(=O)C1c2ccccc2C(=O)N(CCOC)C1c1ccc(F)cc1 (stereo unspecified),-3,1,4,1.1,-7,-5
CC1=Nc2ccccc2N=C(N)C1c1ccccc1 (stereo unspecified),-10,1,192*,1,-12,-3
O=C(c1ccccc1)c1cnc(-c2ccccc2)s1,11,0.5,157*,9.9*,13,55*
O=C(CC[C@H]1O[C@@H](n2cnc3c(NC(=O)c4ccccc4)ncnc32)[C@H](O)[C@@H]1O)NCc1ccc2c(c1)OCO2,12,nt,nt,nt,nt,nt
COc1ccc(-c2cc3nc(C)cc(C)n3n2)cc1,14,0.5,112,3.6*,29,49
